# Compound activity as filed in PubChem BioAssay.
# Hits are enriched below; roughly 3.7% of the tested compounds scored in any of these assays.
# KCNQ1 block: inhibitors of human KCNQ1 channel, primary screen, cell-based, thallium flux, high-throughput | Potassium voltage-gated channel subfamily KQT member 1 (Homo sapiens), P51787 | CHO-K1 KCNQ1, FluxOR thallium flux fluorescence; hits give high values | B-score at 10 µM | hit rate 1.3% among 310,000;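 active = compounds whose thallium flux B-score, printed positive for inhibition, exceeds three library SD while starting fluorescence stays within three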;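 also: channel opened by potassium depolarization with thallium stimulus after 20 min compound exposure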
# KCNQ1 pot: potentiators or activators of KCNQ1 channel, primary screen, cell-based, thallium flux, high-throughput; Potassium voltage-gated channel subfamily KQT member 1 (Homo sapiens), P51787; CHO-K1 KCNQ1, thallium flux FluxOR fluorescence; hits give high values; B-score at 10 µM; hit rate 0.35% among 310,000; AID 2648, 2010;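 active = fluorescence ratio B-score, a plate-corrected score, at least three library SD, with initial intensity B-score within 5 SD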
#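 Material: CHO-K1 cells stably expressing KCNQ1. Medium: assay buffer for compound exposure, DMSO matched across wells. Reagent: K+/Tl+ depolarizing stimulus. Compound dosing: single-concentration screen. Times: 37 °C overnight plating, 90-min dark dye load, 20-min compound pretreatment. Technique: FluxOR Tl+ flux fluorescence.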
# Kir21 block: inhibitors of mouse Kir2.1 inward-rectifier potassium channel. Inward rectifier potassium channel 2 (Mus musculus), P35561. HEK293-Kir2.1, FluxOR thallium flux fluorescence; hits give low values. B-score at 10 µM. hit rate 0.85% among 310,000;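 active = fluorescence ratio B-score at or below minus 3 SD of library scores, with starting-brightness B-score within 2 SD, cut at about -4.2 in these data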;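 also: channel flux triggered by added potassium and thallium sulfate stimulus; B-score of peak minus minimum fluorescence over baseline after thallium stimulus; more negative B-score means stronger Kir2.1 block with less thallium influx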
# KCNK3 block: human KCNK3 channel inhibitors, primary screen, CHO cells, FluxOR thallium flux, B-score; Potassium channel subfamily K member 3 (Homo sapiens), O14649; FluxOR fluorescence; hits give low values; B-score at 10 µM; hit rate 0.84% among 340,000; AID 602410, 2012;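 active = B-score under library mean minus 4 SD, starting fluorescence ratio at most library mean plus 5 SD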;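 also: more negative B-score means stronger inhibition of thallium flux through KCNK3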
# KCNK9 inh: KCNK9 potassium channel inhibitors, primary screen, HEK293 cells, thallium flux. FluxOR thallium flux fluorescence; hits give low values. hit rate 1.2% among 310,000. B-score at 10 µM;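 active = ratio B-score over 3 SD below the library mean, with starting fluorescence within 5 SD of its mean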;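 also: negative B-score means less thallium flux so channel inhibition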
# hERG rescue: hERG rescue from dofetilide block, primary screen, cell-based, CHO-hERG, FluxOR thallium flux, dofetilide IC70 | Voltage-gated inwardly rectifying potassium channel KCNH2 (Homo sapiens), Q12809 | dofetilide IC70 present | activation (rescue from dofetilide block), less the hit threshold, % at 10 µM | hit rate 0.51% among 310,000;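 active = activation above the mean of controls blocked by dofetilide plus 5 SD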;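 also: thallium influx through hERG after potassium depolarization seen as dye fluorescence rise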
# Target sequence (Q12809 whole entry, looked up): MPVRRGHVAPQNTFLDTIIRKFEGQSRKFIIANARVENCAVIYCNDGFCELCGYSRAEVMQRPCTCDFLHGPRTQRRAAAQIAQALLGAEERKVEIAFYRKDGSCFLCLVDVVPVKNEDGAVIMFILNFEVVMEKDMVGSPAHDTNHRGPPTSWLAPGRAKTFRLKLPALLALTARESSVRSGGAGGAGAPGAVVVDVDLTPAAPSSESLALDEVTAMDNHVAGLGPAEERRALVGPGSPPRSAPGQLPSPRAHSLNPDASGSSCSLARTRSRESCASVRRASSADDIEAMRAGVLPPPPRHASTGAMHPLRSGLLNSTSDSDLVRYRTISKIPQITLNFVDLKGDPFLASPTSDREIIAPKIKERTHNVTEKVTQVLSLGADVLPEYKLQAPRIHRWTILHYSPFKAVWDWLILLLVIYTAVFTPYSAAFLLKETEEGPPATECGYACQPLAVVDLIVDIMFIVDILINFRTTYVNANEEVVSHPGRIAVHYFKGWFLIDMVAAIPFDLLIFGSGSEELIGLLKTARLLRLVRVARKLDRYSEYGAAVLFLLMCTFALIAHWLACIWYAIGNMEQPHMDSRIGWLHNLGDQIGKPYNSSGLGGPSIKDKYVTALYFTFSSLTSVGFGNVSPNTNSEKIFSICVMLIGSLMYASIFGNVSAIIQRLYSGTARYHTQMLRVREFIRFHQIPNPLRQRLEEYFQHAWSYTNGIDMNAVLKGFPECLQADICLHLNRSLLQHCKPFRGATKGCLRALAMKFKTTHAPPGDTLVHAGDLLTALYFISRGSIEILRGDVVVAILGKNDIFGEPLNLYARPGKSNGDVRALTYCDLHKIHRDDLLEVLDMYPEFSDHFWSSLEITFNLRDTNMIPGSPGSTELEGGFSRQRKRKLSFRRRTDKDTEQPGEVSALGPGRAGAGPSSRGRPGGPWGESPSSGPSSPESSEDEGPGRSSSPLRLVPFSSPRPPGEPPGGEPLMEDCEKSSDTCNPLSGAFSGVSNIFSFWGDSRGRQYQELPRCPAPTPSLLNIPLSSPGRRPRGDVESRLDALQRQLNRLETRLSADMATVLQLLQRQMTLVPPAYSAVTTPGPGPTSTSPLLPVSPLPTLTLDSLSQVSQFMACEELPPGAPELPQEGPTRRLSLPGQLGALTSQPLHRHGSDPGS
# Starred values were filed as active, the others as inactive; i = inactive; . = no result shown.
SMILES,KCNQ1 block,KCNQ1 pot,Kir21 block,KCNK3 block,KCNK9 inh,hERG rescue
COc1cc(C)c(C)cc1S(=O)(=O)n1c(C)nc2ccccc21,i,i,-5.06*,i,i,-7.6
Cc1sc(NC(=O)c2ccco2)nc1-c1ccccc1,i,i,2.33,i,i,-20.3
Cc1ccc(/C=c2\sc3n(c2=O)CN(c2ccc(Br)cc2)CN=3)o1,i,i,1.04,i,i,-3.3
CCOC(=O)C(C)On1c(-c2ccc(Cl)cc2)nc2ccc([N+](=O)[O-])cc21 (stereo unspecified),9*,i,0.57,i,i,-2.3
COC(=O)Oc1ccc(/C=C/C(=O)OC(C)C)cc1OC(=O)OC,i,i,-1.45,i,i,6.6*
CCOC(=O)c1c(C)oc2cc(Br)c(OC)cc12,i,i,1.46,i,i,9.4*
Cc1ccc(NC(=O)C2CCN(S(=O)(=O)c3ccc(C(C)(C)C)cc3)CC2)cc1S(=O)(=O)N1CCOCC1,.,.,.,i,.,.
O=C(/C=C/c1ccccc1)n1cnnc1SC/C=C/c1ccccc1,i,i,-6.9*,i,i,-4.9
Cc1ccc(C(=O)COC(=O)C(C)N2C(=O)C3C4CCC(C4)C3C2=O)cc1C (stereo unspecified),i,i,-1.38,i,i,-19.5
COc1ccc(C(=O)NC(=S)N(C)C2CCCCC2)cc1Br,i,i,0.72,i,i,6.2*
Cc1ccc(OC(C)C(=O)N2CCCc3ccccc32)cc1 (stereo unspecified),i,i,-5.48*,i,i,-9.8
CCOc1cccc(C(=O)Nc2ccccc2OC(F)F)c1,i,i,-2.18,i,i,-4.8
Cc1ccc(S(=O)(=O)Nc2cccc(S(=O)(=O)N3CCCC3)c2)cc1C,.,.,.,i,.,.
CN(C)c1cccc(C(=O)NNC(=O)C23CC4CC(CC(C4)C2)C3)c1,.,.,.,i,.,.
CCN1C(=O)[C@H]2[C@@H](c3ccc(-c4ccc(F)cc4)cc3)N[C@@](CC(C)C)(C(=O)OC)[C@H]2C1=O,i,i,-0.47,i,i,-7.8
OCCNCc1cccc(OCc2ccc(Cl)cc2)c1,i,i,-8.71*,i,i,-12.5
COc1ccc(S(=O)(=O)NC2(C(F)(F)F)N=C(c3ccccc3)NC2=O)cc1 (stereo unspecified),i,i,-0.04,i,-7.94*,-5.4
CCn1c(=S)[nH]c2sc3c(c2c1=O)CCCC3,i,35*,0.01,i,i,16.0*
Cc1cc(NC(=O)c2cc(-c3ccncc3)nc3ccccc23)ccc1Br,.,.,.,-13*,.,.
Cc1c(NC(=O)C(Sc2ccccc2)c2ccccc2)cccc1[N+](=O)[O-] (stereo unspecified),i,i,0.03,i,i,-10.3
Cc1cccc2sc(N(CCCN(C)C)C(=O)c3ccc(Cl)s3)nc12,i,i,-5.4*,i,i,-20.4
Cc1ccccc1C1C(C#N)=C2N=C(N)c3c(sc4c3CCCCC4)N2C2=C1C(=O)CCC2 (stereo unspecified),i,i,-0.75,i,-6.79*,-15.7
CCN(CC(=O)NCc1ccncc1)S(=O)(=O)c1ccc(OC)cc1,i,i,0.11,i,i,-4.1
CSc1nc(N(C)CCO)c2sc3nc(-c4ccco4)c4c(c3c2n1)CCC4,i,i,2.39,i,i,-5.0
CCCCCn1c(N2CCN(c3cccc(Cl)c3)CC2)nc2c1c(=O)[nH]c(=O)n2C,i,i,0.58,i,-7.34*,-14.6
SMILES,KCNQ1 block,KCNQ1 pot,Kir21 block,KCNK3 block,KCNK9 inh,hERG rescue
O=C(O)/C=C/c1cn(-c2ccccc2)nc1-c1ccc(-c2ccc([N+](=O)[O-])cc2)o1,i,i,0.03,i,i,10.8*
OCCN=C1CCCc2c1[nH]c1ccc(Br)cc21,i,i,0.77,i,i,-9.6
O=C(CCN1C(=O)c2ccccc2S1(=O)=O)NCc1ccccc1Cl,i,i,1.46,i,i,-1.0
CCc1cc2c(=O)n(Cc3ccco3)c(SCC(=O)N3CCCc4ccccc43)nc2s1,6*,i,0.45,i,i,-7.4
S=C(NCc1ccccc1)Nc1ccc(Cl)cc1,i,i,-0.44,i,i,-5.7
Cc1ccccc1C(=O)NC1CCN(C(=O)N(c2ccccc2)c2ccccc2)CC1,i,i,-0.64,i,i,-11.4
CCOc1cc(CNC2CCCC2)c(Cl)cc1OCC(=O)Nc1ccccc1,i,i,-4.47*,i,i,-6.8
O=C(NC(=S)Nc1nc2ccccc2s1)c1ccco1,i,34*,0.11,i,i,9.2*
CCCC(c1nnnn1CS(=O)(=O)c1ccc(C)cc1)N1CCC(C(N)=O)CC1 (stereo unspecified),i,i,0.59,i,i,-8.6
O=C(NCCN1CCOCC1)c1cn(-c2ccccc2)nc1-c1cccs1,i,i,2.42,i,i,-13.6
CCC(C)C(NC(=O)c1ccccc1NC(=O)c1ccc(OC)cc1)C(=O)NCc1ccco1 (stereo unspecified),7*,i,0.07,i,i,-13.4
COc1ccc(S(=O)(=O)N(C)CC(=O)NCc2ccco2)cc1OC,i,i,-0.34,i,i,-10.1
CCc1cc(C(=O)N(CC)CC(=O)Nc2ccc(OC)cc2)sc1C,.,.,.,i,.,.
CCc1ccccc1Nc1ncnc2ccccc12,i,i,-2.41,i,i,-0.8
O=C(c1cc(NC(=O)C23CC4CC(CC(C4)C2)C3)cc(NC(=O)C23CC4CC(CC(C4)C2)C3)c1)N1CCCCC1,10*,i,-0.38,.,i,-6.8
CCN(CC)c1ccc2c(-c3ccc(S(=O)(=O)O)cc3S(=O)(=O)[O-])c3ccc(=[N+](CC)CC)cc-3oc2c1,25*,i,-18.1,i,i,-40.9
CSCc1ccc(C(=O)NCc2ccc(F)cc2)cc1,i,i,-0.72,i,i,-6.5
COc1cc(OC)c(NC(=O)c2cc3ccccc3cc2O)cc1Cl,.,.,.,-9.18*,.,.
O=S(=O)(Nc1nc(-c2ccccc2)cs1)c1cc(Cl)ccc1Cl,6*,i,-0.31,i,i,-5.7
CC(C)(C)c1nnc(NC(=O)c2cc(-c3ccccc3)nc3ccccc23)s1,6*,i,0.44,i,i,-16.5
CC1C(=O)C(C)C(c2cc(Br)ccc2O)NC1c1cc(Br)ccc1O (stereo unspecified),.,.,.,i,.,.
OCC[C@@H]1C[C@H](O)[C@@H](O)[C@]2(CCc3ccccc3O2)O1,i,i,-1.64,i,i,-3.1
Cc1onc(-c2ccccc2)c1C(=O)NC(=S)Nc1sc2c(c1C#N)CCCC2,i,8*,0.97,i,i,15.7*
